In brackets after ≈: the same amount, converted by molar mass. Some results are limits rather than exact numbers.

Common to all, as to type: functional
The test system of assay [1] is Staphylococcus aureus. The assay is described as follows: Bacteriostatic activity against methicillin-resistant Staphylococcus aureus NRS119 clinical isolate after 20 hrs by broth microdilution method. The following applies: NRS119, 20 h. The method in brief: (§1)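 Broth microdilution MIC over 128 to 1 μg/mL, run alongside methicillin, linezolid and vancomycin. MIC taken as the lowest concentration with no visible growth.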
For orientation: In broth dilution the organism is exposed to a series of concentrations in liquid medium.

The subject of assay [2] is Staphylococcus aureus. The assay is described as follows: Bacteriostatic activity against methicillin-resistant Staphylococcus aureus USA400 NRS123 clinical isolate after 20 hrs by broth microdilution method. The following applies: USA400 NRS123, 20 h. The procedure, abridged:
as §1

Assay [3] concerns Staphylococcus aureus. The assay is described as follows: Bacteriostatic activity against methicillin-resistant Staphylococcus aureus USA300 NRS384 clinical isolate after 20 hrs by broth microdilution method. The following applies: USA300 NRS384, 20 h. The procedure, abridged: as §1
The test system of assay [4] is Staphylococcus aureus. Nature of the assay: Bacteriostatic activity against methicillin-resistant Staphylococcus aureus USA500 NRS385 clinical isolate after 20 hrs by broth microdilution method. The following applies: USA500 NRS385, 20 h. The procedure, abridged: as §1
The subject of assay [5] is Staphylococcus aureus. The assay is described as follows: Bacteriostatic activity against methicillin-resistant Staphylococcus aureus USA700 NRS386 clinical isolate after 20 hrs by broth microdilution method. The following applies: USA700 NRS386, 20 h. The method in brief: as §1
Assay [6] relates to Staphylococcus aureus. Nature of the assay: Bacteriostatic activity against methicillin-resistant Staphylococcus aureus USA800 NRS387 clinical isolate after 20 hrs by broth microdilution method. The note with it: USA800 NRS387, 20 h. The method in brief: as §1
For assay [7], the system named is Staphylococcus aureus. The assay is described as follows: Bacteriostatic activity against vancomycin-intermediate Staphylococcus aureus NRS1 clinical isolate after 20 hrs by broth microdilution method. The following applies: NRS1, 20 h. The procedure, abridged:
as §1

The test system of assay [8] is Staphylococcus aureus. Nature of the assay: Bacteriostatic activity against vancomycin-resistant Staphylococcus aureus VRS12 clinical isolate after 20 hrs by broth microdilution method. The following applies: VRS12, 20 h. The procedure, abridged: as §1
Assay [9] relates to Enterococcus faecium. The assay is described as follows: Bacteriostatic activity against vancomycin-resistant Enterococcus faecium ATCC 700221 clinical isolate after 20 hrs by broth microdilution method. The note with it: ATCC 700221, 20 h. The method in brief:
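Broth microdilution MIC over 128 to 1 μg/mL in Brain Heart Infusion broth, 37 °C for at least 20 h. MIC taken as the lowest concentration with no visible growth.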

Assay [10] has as its system Staphylococcus aureus. Nature of the assay: Bactericidal activity against methicillin-resistant Staphylococcus aureus NRS119 clinical isolate preincubated for 20 hrs followed by TSA plating and measured after 18 hrs.
The subject of assay [11] is Staphylococcus aureus. The assay is described as follows: Bactericidal activity against methicillin-resistant Staphylococcus aureus USA400 NRS123 clinical isolate preincubated for 20 hrs followed by TSA plating and measured after 18 hrs.
Assay [12] has as its system Staphylococcus aureus. Nature of the assay: Bactericidal activity against methicillin-resistant Staphylococcus aureus USA300 NRS384 clinical isolate preincubated for 20 hrs followed by TSA plating and measured after 18 hrs.
Assay [13] relates to Staphylococcus aureus. The assay is described as follows: Bactericidal activity against methicillin-resistant Staphylococcus aureus USA500 NRS385 clinical isolate preincubated for 20 hrs followed by TSA plating and measured after 18 hrs.
The test system of assay [14] is Staphylococcus aureus. Nature of the assay: Bactericidal activity against methicillin-resistant Staphylococcus aureus USA700 NRS386 clinical isolate preincubated for 20 hrs followed by TSA plating and measured after 18 hrs.
Assay [15] deals with Staphylococcus aureus. Nature of the assay: Bactericidal activity against methicillin-resistant Staphylococcus aureus USA800 NRS387 clinical isolate preincubated for 20 hrs followed by TSA plating and measured after 18 hrs.
In assay [16] the test system is Staphylococcus aureus. The assay is described as follows: Bactericidal activity against vancomycin-intermediate Staphylococcus aureus NRS1 clinical isolate preincubated for 20 hrs followed by TSA plating and measured after 18 hrs.
Assay [17] has as its system Staphylococcus aureus. Nature of the assay: Bactericidal activity against vancomycin-resistant Staphylococcus aureus VRS12 clinical isolate preincubated for 20 hrs followed by TSA plating and measured after 18 hrs.
Assay [18] has as its system Enterococcus faecium. Nature of the assay: Bactericidal activity against vancomycin-resistant Enterococcus faecium ATCC 700221 clinical isolate preincubated for 20 hrs followed by TSA plating and measured after 18 hrs. The method in brief:
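MBC: 4 μL from wells with no growth in the MIC plate (Brain Heart Infusion broth, 37 °C, at least 20 h) spotted onto Tryptic Soy Agar. Read after at least 18 h at 37 °C.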

For assay [19], the system named is Escherichia coli. The assay is described as follows: Bacteriostatic activity against Escherichia coli BW25113 after 20 hrs by broth microdilution method. The note with it: BW25113, 20 h. The procedure, abridged:
(§2)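 MIC by broth microdilution across 128 to 1 μg/mL in 96-well plates, 37 °C for at least 20 h. MIC is the lowest concentration with no visible growth.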

Assay [20] has as its system Escherichia coli. Nature of the assay: Bacteriostatic activity against AcrAB-tolC deficient Escherichia coli JW5503-1 after 20 hrs by broth microdilution method. The following applies: JW5503-1, 20 h. The method in brief:
as §2

Assay [21] has as its system Staphylococcus aureus. The assay is described as follows: Antibacterial activity against methicillin-resistant Staphylococcus aureus USA300 in BALB/c mouse wound infection model assessed as reduction in bacterial burden in wound at 2% administered topically bid for 5 days relative to control. On the set-up: scale not given: the % may be the effect or the level left. The method in brief: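 Female BALB/c mice, eight weeks old, n = 5 per group, injected intradermally with 40 μL of 1.32×10^9 CFU/mL MRSA USA300. Once an abscess or open wound formed, it was treated topically twice daily for five days with 2% agent in petroleum jelly, with vehicle as control. Wound tissue excised 12 h after the last dose, homogenized in PBS, diluted and plated on mannitol salt agar for 16 h or more at 37 °C. CFU reduction calculated against vehicle.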

With `CC(=O)NC[C@H]1CN(c2ccc(N3CCOCC3)c(F)c2)C(=O)O1` [LINEZOLID], the minimal inhibitory concentration (MIC) (commonly the least concentration at which growth counts as inhibited) was 32 µg/mL (≈ 94.9 µM) against Staphylococcus aureus [1]; not above 1 µg/mL in the assay on Staphylococcus aureus [2]; not above 1 µg/mL against Staphylococcus aureus [3]; not above 1 µg/mL in the assay on Staphylococcus aureus [4]; not above 1 µg/mL with Staphylococcus aureus [5]; not above 1 µg/mL with Staphylococcus aureus [6]. Also, the minimal inhibitory concentration (MIC) with Staphylococcus aureus [7] is not above 1 µg/mL; in the assay with Staphylococcus aureus [8], not above 1 µg/mL; against Enterococcus faecium [9], not above 1 µg/mL; with Escherichia coli [19], more than 128 µg/mL; against Escherichia coli [20], 8 µg/mL (≈ 23.7 µM). Further, the MBC (as a rule, the smallest concentration meeting the test's criterion for killing) against Staphylococcus aureus [10] was determined as 32 µg/mL (≈ 94.9 µM); against Staphylococcus aureus [11], 64 µg/mL (≈ 190 µM); in the assay on Staphylococcus aureus [12], 64 µg/mL (≈ 190 µM); in the assay on Staphylococcus aureus [13], 2 µg/mL (≈ 5.93 µM); in the assay on Staphylococcus aureus [14] it was 128 µg/mL (≈ 379 µM); in the assay on Staphylococcus aureus [15], 128 µg/mL (≈ 379 µM). For the same compound, the MBC against Staphylococcus aureus [16] was found to be 1 µg/mL (≈ 2.96 µM); in the assay with Staphylococcus aureus [17], 32 µg/mL (≈ 94.9 µM); in the assay on Enterococcus faecium [18], 64 µg/mL (≈ 190 µM).
On to `CC(=O)O[C@H]1C[C@@]2(C)[C@@H](C[C@@H](O)[C@H]3[C@@]4(C)CC[C@@H](O)[C@@H](C)[C@@H]4CC[C@@]32C)/C1=C(\CCC=C(C)C)C(=O)O` [FUSIDIC ACID], for which, in the assay on Staphylococcus aureus [21], the Activity worked out at 77.91%.
